Data as given in ChEMBL document CHEMBL2086388, “Antihyperglycemic effect of syringaldehyde in streptozotocin-induced diabetic rats” (2012).
The source made the active and inactive calls. No cut-off for these calls is given here.

Columns and labels:
[1] = test system: Rattus norvegicus; assay: Antihyperglycemic activity in STZ-induced diabetic rats assessed as reduction in plasma glucose levels at 100 mg/kg, po; assay type: functional
[2] = test system: Rattus norvegicus; assay: Antihyperglycemic activity in Wistar rats assessed as reduction in plasma glucose levels at 7.2 mg/kg, iv administered 30 mins prior to glucose challenge measured after 30 mins; assay type: functional, organism-based; parameters: dose 7.2 mg/kg
How it was run: (§1)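 IV glucose challenge in pentobarbital-anesthetized (30 mg/kg ip) Wistar rats. Compound 7.2 mg/kg or saline injected into the tail vein; 30 min later the 0-min sample was drawn. Glucose 60.0 mg/kg then given via the femoral vein. Tail-vein plasma glucose measured at 5–120 min and compared with the vehicle group at each time. n=8.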

[3] = test system: Rattus norvegicus; assay: Antihyperglycemic activity in Wistar rats assessed as reduction in plasma glucose levels at 7.2 mg/kg, iv administered 30 mins prior to glucose challenge measured after 120 mins; assay type: functional, organism-based; parameters: dose 7.2 mg/kg; how it was run: as §1
[4] = test system: Rattus norvegicus; assay: Antihyperglycemic activity in STZ-induced diabetic Wistar rats assessed as reduction in plasma glucose levels at 1.8 mg/kg, iv administered as bolus dose measured after 60 mins; assay type: functional; parameters: scale not given: the % may be the effect or the level left
How it was run: (§2)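 Fasted rats made diabetic with STZ 60 mg/kg iv (plasma glucose ≥20 mmol/L plus polyuria) and used 2 weeks later. Compound dissolved in normal saline and given as an iv bolus over 1.8–7.2 mg/kg; controls got saline. Tail-vein plasma glucose measured at 60 min under pentobarbital 30 mg/kg ip. Activity = [(Gi−Gt)/Gi]×100%. n=8.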

[5] = test system: Rattus norvegicus; assay: Antihyperglycemic activity in Wistar rats assessed as reduction in plasma glucose levels at 7.2 mg/kg, iv administered 30 mins prior to glucose challenge measured after 5 mins; assay type: functional, organism-based; parameters: dose 7.2 mg/kg; how it was run: as §1
[6] = test system: Rattus norvegicus; assay: Antihyperglycemic activity in iv dosed STZ-induced diabetic Wistar rats assessed as reduction in plasma glucose levels administered as bolus dose measured after 60 mins; assay type: functional, organism-based; how it was run: as §2
[7] = test system: Rattus norvegicus; assay: Antihyperglycemic activity in Wistar rats assessed as reduction in plasma glucose levels at 7.2 mg/kg, iv administered as bolus dose measured after 60 mins; assay type: functional; parameters: scale not given: the % may be the effect or the level left
How it was run: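 Normal fasted Wistar rats, n=8. Compound in saline given iv at 7.2 mg/kg. Tail-vein plasma glucose taken under pentobarbital anesthesia. Lowering expressed as percent decrease from the initial glucose value.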

[8] = test system: L6; assay: Induction of glucose uptake in rat L6 cells after 60 mins by 2-NBDG fluorescence assay; assay type: functional, cell-based
How it was run: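 Rat L6 cells grown 48 h, trypsinized, 1×10^6 cells/mL. Cells incubated in PBS with 0.2 mM 2-NBDG plus compound or vehicle, 37 °C, 60 min in the dark. Then washed three times with cold PBS. Fluorescence read at ex 488/em 520 nm. Eight experiments per group, means ± SEM.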

[9] = test system: Rattus norvegicus; assay: Antihyperglycemic activity in STZ-induced diabetic Wistar rats assessed as reduction in plasma glucose levels at 7.2 mg/kg, iv administered as bolus dose measured after 60 mins; assay type: functional; conditions: 1 h; how it was run: as §2
[10] = test system: Rattus norvegicus; assay: Antidiabetic activity in STZ-induced diabetic Wistar rats assessed as increase in response to exogenous insulin at 7.2 mg/kg, iv tid for 3 days; assay type: functional, organism-based; parameters: dose 7.2 mg/kg
How it was run: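 STZ-diabetic rats (STZ 60 mg/kg iv, glucose ≥20 mmol/L, used 2 weeks later) first given long-acting human insulin 1 IU/kg once daily. Compound or saline then given iv three times daily for 3 days. Challenge was short-acting human insulin iv 0.1–1.0 IU/kg. Femoral-vein blood taken at 30 min for plasma glucose. n=8 per group, means ± SE.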

Row | Compound | Emax at 100 mg/kg [1] | Activity [2] | Activity [3] | Activity [4] | Activity [5] | Activity [6] | Activity [7] | Activity [8] | Emax at 7.2 mg/kg [9] | Activity [10]
1 | CN(C)C(=N)NC(=N)N [METFORMIN] | 32% | – | – | – | – | – | – | – | – | –
2 | COc1cc(C=O)cc(OC)c1O [SYRINGALDEHYDE] | – | Active | inactive | 11.08% | Active | Dose-dependent effect | 25.93% | Dose-dependent effect | 31.3% | Active
